Source: PubChem (several laboratories)
MrgX1 antagonist: human MrgX1 receptor antagonism, primary screen. Q96LB2. hit rate 1.3% among 310,000. MRGX1-HEK293 calcium flux, Fluo-4, BAM8-22 antagonism; active compounds read low. B-score at 10 µM;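 active = calcium-response B-score plate-corrected more than 3 library SD below zero, starting fluorescence within 5 deviations, no agonist response on first addition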;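 note: peak minus trough fluorescence over baseline after final BAM8-22 challenge near maximal dose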
Target sequence (Q96LB2 whole entry, looked up): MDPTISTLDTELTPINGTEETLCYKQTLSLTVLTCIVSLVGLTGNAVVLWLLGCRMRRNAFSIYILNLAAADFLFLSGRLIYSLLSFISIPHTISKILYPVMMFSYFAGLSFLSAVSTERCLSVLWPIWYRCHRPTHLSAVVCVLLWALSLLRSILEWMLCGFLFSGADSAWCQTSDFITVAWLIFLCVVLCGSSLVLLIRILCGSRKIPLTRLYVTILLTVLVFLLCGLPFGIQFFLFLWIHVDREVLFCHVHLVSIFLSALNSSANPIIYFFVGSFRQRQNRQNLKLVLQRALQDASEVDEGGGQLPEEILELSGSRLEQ
RGS4 act: RGS4 potentiation or activation; HEK293 M3R/inducible RGS4, carbachol calcium flux Fluo4; active compounds read low; B-score at 10 µM; hit rate 0.92% among 310,000; AID 463111;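 active = B-score of the integrated calcium signal more than 4 SD below the library mean, with starting fluorescence not abnormally high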;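 note: negative B-score means reduced calcium response which marks RGS4 activation or potentiation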
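Assay system: HEK293 FlpIn-TREx cells, stable M3R, doxycycline-inducible RGS4 / Probe or stimulus: carbachol, ECmax concentration / Times: overnight RGS4 induction, 30 min dye load 37 °C, 20 min compound RT / Signal: kinetic calcium fluorescence imaging with Fluo4-AM dye, 2 µM / Measure: Agonist-evoked peak-minus-minimum fluorescence over baseline, integrated ratio, B score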
PHOSPHO1 block: inhibitors of human PHOSPHO1 phosphatase; Q8TCT1; recombinant PHOSPHO1, absorbance phosphatase assay; inhibition, % at 13.3 µM; hit rate 1.1% among 290,000; in the data active = inhibition above about 60%
RGS4 block: inhibitors of human RGS4; HEK293 M3R/RGS4 inducible, Fluo-4 calcium flux; active compounds read high; triggered by carbachol at its EC20; B-score at 10 µM; hit rate 0.45% among 310,000;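 active = B-score, a plate-corrected calcium signal, over three deviations above library mean, with baseline fluorescence within five deviations of library mean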;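 note: RGS4 expression induced by doxycycline in cells with stable M3 receptor; B-score is computed from the integrated fluorescence ratio over baseline after carbachol; higher B-score means a larger calcium signal and so more RGS4 inhibition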
Target sequence (P49798 whole entry, looked up): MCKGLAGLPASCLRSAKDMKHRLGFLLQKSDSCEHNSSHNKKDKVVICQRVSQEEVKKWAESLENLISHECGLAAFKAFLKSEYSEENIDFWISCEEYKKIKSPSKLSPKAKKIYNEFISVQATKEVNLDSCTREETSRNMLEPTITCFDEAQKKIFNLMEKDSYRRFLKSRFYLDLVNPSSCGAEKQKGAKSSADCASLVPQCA
MrgX1 ag: human MrgX1 receptor agonism, primary screen; hit rate 0.44% among 310,000; Q96LB2; B-score at 10 µM; AID 588627; MrgX1-HEK293 cells, Fluo-4 calcium fluorescence, agonist mode; active compounds read high;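 active = calcium response B-score plate-corrected fluorescence ratio at least 3 library SD, with starting fluorescence B-score inside 5 SD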
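Material: HEK293 cells stably expressing human MrgX1 receptor | Quantity: 15,000 cells per well | Times: Cells plated overnight, dye loaded 0.5 h 37 °C, 0.5 h room temperature | Measured by: Kinetic Fluo-4 NW fluorescence of intracellular calcium | Control set: Positive and negative controls per plate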
MrgX1 allo act: human MrgX1 positive allosteric modulation, primary screen; Q96LB2; hit rate 0.63% among 310,000; MrgX1-HEK293, Fluo-4 calcium flux, FDSS; active compounds read high; B-score at 10 µM;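 active = plate-corrected calcium response at least 3 library SD above typical, normal starting fluorescence, not activating the receptor alone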;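 note: compound read alongside a low EC10 to EC30 dose of BAM8-22 agonist; peak minus trough fluorescence over baseline measured at the second addition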
MrgX1 ant reconf: reconfirmed antagonist of human MrgX1 receptor signaling | shares compounds with MrgX1 antagonist | MrgX1-HEK293, BAM8-22 calcium flux, Fluo-4; active compounds read low | remaining BAM8-22 calcium response % of control (active compounds read low), % at 10 µM | hit rate 19% among 2,300 | AID 602420;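 active = remaining agonist calcium response no higher than 100% minus 3 SD of agonist-only control wells, with starting fluorescence near control levels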;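 note: agonist BAM8-22 given at a near maximal EC90 to ECmax level; peak minus minimum fluorescence divided by baseline after agonist addition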
HEK293 Ca flux: MrgX1 antagonist counter-screen hit in parental HEK293 cells; shares compounds with MrgX1 antagonist; Fluo-4 calcium fluorescence, FDSS; fluorescence ratio F(max-min)/F0 at 10 µM; hit rate 2% among 4,000;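 active = duplicate-averaged calcium fluorescence ratio at least three times the standard deviation of buffer wells, a nonspecific response in parental cells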
HEK293 Ca counter: counter-screen for MrgX1 allosteric activators: effect in parental HEK293 cells; shares compounds with MrgX1 antagonist; parental HEK293 calcium flux, Fluo-4 fluorescence ratio; active compounds read high; fluorescence ratio F(max-min)/F0 at 10 µM; hit rate 0.4% among 4,000;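 active = calcium fluorescence ratio, averaged over duplicates, at least 3 SD of the buffer-well ratio, meaning a nonspecific response in receptor-free cells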;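 note: untransfected parental HEK293 lacking MrgX1 used as counterscreen for MrgX1 allosteric activators; fluorescence change taken during the second addition on a kinetic imager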
HEK293 Ca cntr2: activity in parental HEK293 cells lacking MrgX1 receptor. shares compounds with MrgX1 antagonist. Fluo-4 calcium fluorescence (FDSS); active compounds read high. fluorescence ratio F(max-min)/F0 at 10 µM. hit rate 8.7% among 4,000. AID 624115;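 active = calcium fluorescence ratio at least three times the spread of buffer wells, meaning a non-specific response in parental cells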
* marks the source's active call; other numbers are inactive results. A selection: hits, their analogues and other compounds. The true share with any hit is near 4.5%.

Results for O=C1OCCC1Sc1nnc(-c2cccc(Br)c2)o1 (stereo not drawn) ?
MrgX1 antagonist: -5.1*; RGS4 act: inactive; PHOSPHO1 block: 12.5; RGS4 block: inactive; MrgX1 ag: inactive; MrgX1 allo act: inactive; MrgX1 ant reconf: inactive; HEK293 Ca flux: inactive; HEK293 Ca counter: inactive; HEK293 Ca cntr2: inactive

What do the screens show for `COc1ccc(C(=O)N/N=C/c2c[nH]c3ccccc23)cc1`?
MrgX1 antagonist: inactive; RGS4 act: inactive; PHOSPHO1 block: 44.9; RGS4 block: inactive; MrgX1 ag: inactive; MrgX1 allo act: inactive

How did Cc1nn2c3c(cnc2c1-c1ccccc1)C(=O)CC(c1ccco1)C3 (stereo not drawn) do in these assays?
MrgX1 antagonist: inactive; RGS4 act: inactive; PHOSPHO1 block: 7.5; RGS4 block: inactive; MrgX1 ag: inactive; MrgX1 allo act: inactive

Results for CCOC(=O)C(NC(=O)c1ccccc1)(Nc1nnc(C)s1)C(F)(F)F (stereo not drawn) ?
MrgX1 antagonist: -8.7*; RGS4 act: inactive; PHOSPHO1 block: -0.8; RGS4 block: inactive; MrgX1 ag: inactive; MrgX1 allo act: inactive; MrgX1 ant reconf: inactive; HEK293 Ca flux: inactive; HEK293 Ca counter: inactive; HEK293 Ca cntr2: inactive

How did O=C(NCc1ccc2c(c1)OCO2)c1ccc(NS(=O)(=O)c2ccc3c(c2)OCCO3)cc1 do in these assays?
MrgX1 antagonist: -6.9*; RGS4 act: inactive; PHOSPHO1 block: 8.0; RGS4 block: inactive; MrgX1 ag: inactive; MrgX1 allo act: inactive; MrgX1 ant reconf: inactive; HEK293 Ca flux: inactive; HEK293 Ca counter: inactive; HEK293 Ca cntr2: inactive

What do the screens show for `O=C(CSc1nnc(-c2cccnc2)o1)N1CCCCC1`?
MrgX1 antagonist: inactive; RGS4 act: inactive; PHOSPHO1 block: 30.5; RGS4 block: inactive; MrgX1 ag: inactive; MrgX1 allo act: inactive

Results for COc1ccc(NC(=O)c2ccc(Cl)c(S(=O)(=O)N3CCc4ccccc4C3)c2)cn1 ?
MrgX1 antagonist: -5.53*; RGS4 act: inactive; PHOSPHO1 block: -10.2; RGS4 block: inactive; MrgX1 ag: inactive; MrgX1 allo act: inactive; MrgX1 ant reconf: 38.2%*; HEK293 Ca flux: inactive; HEK293 Ca counter: inactive; HEK293 Ca cntr2: inactive

Results for O=C(CN1CCCCC1)N1CCCc2ccccc21 ?
MrgX1 antagonist: inactive; RGS4 act: inactive; PHOSPHO1 block: 13.9; RGS4 block: inactive; MrgX1 ag: inactive; MrgX1 allo act: inactive

How did COc1cc(/C=C2\SC(=Nc3cccnc3)NC2=O)cc(OC)c1OC do in these assays?
MrgX1 antagonist: inactive; RGS4 act: inactive; PHOSPHO1 block: 39.9; RGS4 block: inactive; MrgX1 ag: inactive; MrgX1 allo act: inactive

How did Cc1nc(Cl)c(C(=O)NC(C)(C)C)c(C)c1Cl do in these assays?
MrgX1 antagonist: -9.37*; RGS4 act: inactive; PHOSPHO1 block: -6.8; RGS4 block: inactive; MrgX1 ag: inactive; MrgX1 allo act: inactive; MrgX1 ant reconf: inactive; HEK293 Ca flux: inactive; HEK293 Ca counter: inactive; HEK293 Ca cntr2: inactive

Results for CC1CCC(NC(=O)c2nn(C)c3c2CSc2ccccc2-3)CC1 (stereo not drawn) ?
MrgX1 antagonist: inactive; RGS4 act: inactive; PHOSPHO1 block: 21.8; RGS4 block: inactive; MrgX1 ag: inactive; MrgX1 allo act: inactive

What do the screens show for `CCOC(=O)N1CCN(C2CCCN(C(=O)c3ccccc3C(F)(F)F)C2)CC1` (stereo not drawn)?
RGS4 act: inactive; RGS4 block: inactive
